Data from ChEMBL document CHEMBL2380224, “Fragment-based ligand design of novel potent inhibitors of tankyrases” (J Med Chem, 2013).

Experiments:
[1] = target: T1, Protein mono-ADP-ribosyltransferase PARP3 (Homo sapiens, UniProt Q9Y6F1); assay: Inhibition of PARP3 (unknown origin)
T1 sequence (Q9Y6F1 whole entry): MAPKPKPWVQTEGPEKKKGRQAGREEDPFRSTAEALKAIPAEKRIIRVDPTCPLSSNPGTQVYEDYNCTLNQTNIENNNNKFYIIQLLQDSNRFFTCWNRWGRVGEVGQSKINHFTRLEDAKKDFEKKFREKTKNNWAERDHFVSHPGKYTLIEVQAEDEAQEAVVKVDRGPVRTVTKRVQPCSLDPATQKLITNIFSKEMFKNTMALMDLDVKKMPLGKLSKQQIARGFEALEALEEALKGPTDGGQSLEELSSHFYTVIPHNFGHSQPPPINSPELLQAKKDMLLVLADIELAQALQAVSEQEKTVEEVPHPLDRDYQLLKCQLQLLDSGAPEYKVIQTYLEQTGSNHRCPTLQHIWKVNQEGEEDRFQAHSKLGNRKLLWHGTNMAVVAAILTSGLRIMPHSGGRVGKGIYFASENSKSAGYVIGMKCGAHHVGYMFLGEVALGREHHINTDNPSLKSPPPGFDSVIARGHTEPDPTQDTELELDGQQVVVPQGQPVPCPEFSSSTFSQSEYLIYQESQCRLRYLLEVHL

[2] = target: T2, Protein mono-ADP-ribosyltransferase TIPARP (Homo sapiens) (UniProt Q7Z3E1); assay: Inhibition of PARP7 (unknown origin) at 10 uM relative to control
T2 sequence (whole entry): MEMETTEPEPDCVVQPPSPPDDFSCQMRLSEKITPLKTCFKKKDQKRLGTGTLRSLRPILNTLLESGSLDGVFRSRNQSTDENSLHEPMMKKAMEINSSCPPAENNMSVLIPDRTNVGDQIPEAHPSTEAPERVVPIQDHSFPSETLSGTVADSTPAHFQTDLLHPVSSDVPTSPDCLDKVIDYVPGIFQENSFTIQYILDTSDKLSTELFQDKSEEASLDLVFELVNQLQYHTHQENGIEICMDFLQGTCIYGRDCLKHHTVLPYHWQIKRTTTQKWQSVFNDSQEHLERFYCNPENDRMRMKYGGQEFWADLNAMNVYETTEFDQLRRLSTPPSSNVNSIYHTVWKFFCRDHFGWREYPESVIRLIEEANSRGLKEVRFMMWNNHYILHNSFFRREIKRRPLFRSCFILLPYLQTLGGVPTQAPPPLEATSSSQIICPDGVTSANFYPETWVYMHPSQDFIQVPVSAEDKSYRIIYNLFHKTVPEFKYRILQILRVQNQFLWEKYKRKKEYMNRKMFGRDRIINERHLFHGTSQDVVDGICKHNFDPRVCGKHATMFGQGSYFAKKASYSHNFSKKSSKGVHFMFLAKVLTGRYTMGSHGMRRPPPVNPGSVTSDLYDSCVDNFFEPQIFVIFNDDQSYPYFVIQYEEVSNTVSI

[3] = target: T3, Poly [ADP-ribose] polymerase tankyrase-2 (Homo sapiens) (UniProt Q9H2K2); assay: Binding affinity to TNKS2 PARP domain (947 to 1162) (unknown origin) expressed in Escherichia coli BL21(DE3) assessed as thermal stabilization at 125 uM by differential scanning flourimetric analysis
T3 sequence (whole entry): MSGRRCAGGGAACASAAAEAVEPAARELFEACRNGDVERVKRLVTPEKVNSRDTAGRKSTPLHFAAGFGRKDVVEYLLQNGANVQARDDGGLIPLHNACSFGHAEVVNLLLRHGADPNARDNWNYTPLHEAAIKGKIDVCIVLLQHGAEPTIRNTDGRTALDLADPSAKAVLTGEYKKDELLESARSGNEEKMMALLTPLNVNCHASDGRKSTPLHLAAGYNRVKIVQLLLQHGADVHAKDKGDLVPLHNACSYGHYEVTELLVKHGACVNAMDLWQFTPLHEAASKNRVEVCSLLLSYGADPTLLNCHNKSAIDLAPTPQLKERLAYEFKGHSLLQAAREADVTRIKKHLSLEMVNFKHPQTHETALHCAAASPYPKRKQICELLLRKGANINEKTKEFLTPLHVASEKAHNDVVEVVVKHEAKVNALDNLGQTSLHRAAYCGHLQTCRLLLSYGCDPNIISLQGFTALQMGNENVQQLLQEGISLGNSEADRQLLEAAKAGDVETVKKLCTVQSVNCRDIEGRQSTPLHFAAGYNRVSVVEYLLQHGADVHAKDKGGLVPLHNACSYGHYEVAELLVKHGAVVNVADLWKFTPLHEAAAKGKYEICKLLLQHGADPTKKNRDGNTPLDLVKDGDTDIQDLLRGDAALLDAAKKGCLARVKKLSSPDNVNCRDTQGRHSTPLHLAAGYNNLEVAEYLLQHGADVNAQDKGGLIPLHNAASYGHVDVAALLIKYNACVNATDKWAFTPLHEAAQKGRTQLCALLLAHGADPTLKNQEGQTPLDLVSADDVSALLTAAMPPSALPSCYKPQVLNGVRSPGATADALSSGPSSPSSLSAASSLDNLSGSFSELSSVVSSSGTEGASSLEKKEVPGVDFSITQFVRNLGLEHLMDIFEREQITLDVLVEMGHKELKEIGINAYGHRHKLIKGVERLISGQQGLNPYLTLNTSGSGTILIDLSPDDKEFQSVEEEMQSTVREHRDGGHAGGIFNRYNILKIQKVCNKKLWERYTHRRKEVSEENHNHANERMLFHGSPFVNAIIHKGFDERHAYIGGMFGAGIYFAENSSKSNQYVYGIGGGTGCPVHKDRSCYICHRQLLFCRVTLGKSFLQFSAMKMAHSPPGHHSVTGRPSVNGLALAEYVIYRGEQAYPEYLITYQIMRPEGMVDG
Procedure, shortened: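 DSF dose−response. TNKS2 at 0.2 mg/mL with SYPRO Orange (5×). Compounds were serially diluted in 100% DMSO at 50× the assay concentration. Chymotrypsin (1/100 TNKS2 mass equivalents) was added to the protein–dye mix just before the run. Scanned 25−80 °C at about 2 °C/min, ex 490/em 575 nm, and Tm shift was taken against the DMSO control.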

[4] = target: T4, Poly [ADP-ribose] polymerase tankyrase-2 (Homo sapiens, UniProt Q9H2K2); assay: Binding affinity to 6His-tagged TNKS2 PARP domain (947 to 1162) (unknown origin) expressed in Escherichia coli BL21(DE3) by surface plasmon resonance analysis
T4 sequence (Q9H2K2 whole entry): T3 sequence (whole entry)
Procedure, shortened: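 SPR on a Biacore instrument. Running buffer: 20 mM PBS pH 7.4, 0.05% Tween20, 2% DMSO. His-tagged TNKS2 (20 μg/mL in 20 mM PBS pH 7.4) was capture-coupled at 10 μL/min onto a Ni²⁺/NHS doubly preactivated NTA chip, to a target of 5000 RU.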

Homo sapiens [5] = species on record: Homo sapiens; assay: Selectivity ratio of IC50 for TNKS1 (unknown origin) to IC50 for TNKS2 PARP domain (947 to 1162) (unknown origin)
Homo sapiens [6] = species on record: Homo sapiens; assay: Selectivity ratio of IC50 for PARP1 (unknown origin) to IC50 for TNKS2 PARP domain (947 to 1162) (unknown origin)

- IC50 [1]: > 10000 nM
- inhibition [2]: 37%
- ΔTm [3]: 5.1 °C
- Kd [4]: 280 nM
- Ratio IC50 (Homo sapiens [5]): 16.5
- Ratio IC50 (Homo sapiens [6]): > 100
SMILES: Cc1cc(=O)[nH]c2cc(-c3ccccc3F)ccc12
